Experimental data as given in ChEMBL document CHEMBL1687753, “Mitochondrial DNA depletion and respiratory chain activity in primary human subcutaneous adipocytes treated with nucleoside analogue reverse transcriptase inhibitors” (Antimicrob Agents Chemother, 2010).
Calls of active or inactive are those of the source. The rule behind the calls is not given here.

Tests used:
[1] = Toxicity in human subcutaneous preadipocytes assessed as decrease of adiponectin expression at 0.1 uM after 30 days by ELISA; format: cell-based; details: 720 h
Procedure, shortened: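 Adiponectin secreted into the medium over days 25 to 30 of drug exposure in differentiating preadipocytes was measured by sandwich ELISA of culture supernatant. Three independent experiments.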

[2] = Toxicity in human subcutaneous preadipocytes assessed as decrease of insulin-sensitizing adipokine expression at 0.1 uM after 30 days by RT-PCR analysis; format: cell-based; details: 720 h
Procedure, shortened: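 Adiponectin mRNA at day 30 was measured by qRT-PCR normalized to transferrin receptor or beta-actin, using pooled RNA and cDNA. Triplicates from three independent experiments.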

[3] = Toxicity in human subcutaneous preadipocytes assessed as decrease of mitochondrial DNA abundance at 0.1 uM after 60 days by RT-PCR analysis; format: cell-based; details: 1440 h
Procedure, shortened: (§1)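 mtDNA content of differentiated preadipocytes at day 30 or 60 of drug exposure was measured by real-time quantitative PCR with human-specific primers. Absolute copy numbers came from serial dilutions of plasmid standards. Three independent experiments.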

[4] = Toxicity in human subcutaneous preadipocytes assessed as triacylglyceride droplets at 0.1 uM after 30 days using oil red O fluorescence staining by conventional fluorescence microscopy; format: cell-based; details: 720 h
Procedure, shortened: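 Preadipocytes were differentiated with a hormone cocktail (IBMX for the first 7 days, dexamethasone, insulin, indomethacin; high-glucose DMEM for days 0–18), with drug or vehicle present from day 0 to day 30. Cells were fixed in 10% formalin, stained with 0.21% oil red O in 60% isopropanol, and imaged by fluorescence microscopy. Quantification was by isopropanol extraction at 495 nm, optionally adjusted for viable cells.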

[5] = Toxicity in human subcutaneous preadipocytes assessed as decrease of PPARgamma expression at 3 uM after 18 days by RT-PCR analysis; format: cell-based; details: 432 h
Procedure, shortened: (§2)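 Differentiating preadipocytes were harvested at day 18. RNA from three plates was pooled and reverse transcribed, and qRT-PCR was run with 42 cycles of 94/55/72°C. Values were normalized to transferrin receptor or beta-actin by standard curve. Triplicates from three independent experiments.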

Homo sapiens [6] = experiment: Inhibition of electron transport protein complex 4 in human subcutaneous preadipocytes at 0.1 uM after 30 to 60 days by photometric analysis; format: cell-based
Procedure, shortened: (§3)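 Pooled primary human abdominal subcutaneous preadipocytes induced to differentiate with drug (DMSO vehicle, ≤0.1%) added at day 0 and kept to day 30 or 60. Cells sonicated twice for 10 s; substrates added to lysates and conversion by complexes I+III, II+III, IV, V and citrate synthase read photometrically at 37°C. Three independent experiments.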

[7] = Toxicity in fully differentiated human subcutaneous preadipocytes assessed as cell death at 0.1 uM after 30 days using […]; details: 720 h
Procedure, shortened: (§4)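 Trypan blue exclusion counted by microscopy at each medium change every fifth day during 30 days of drug exposure in differentiating pooled preadipocytes. Final viability was calculated by excluding the cumulative percentage of dead cells. Five independent experiments.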

[8] = Toxicity in human subcutaneous preadipocytes assessed as acquisition of adipocyte shape at 0.1 uM after 30 days using oil red O fluorescence staining by conventional fluorescence microscopy; format: cell-based; details: 720 h
Procedure, shortened: (§5)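 On day 30 of differentiation with drug present from day 0, cells were fixed in 10% formalin and stained with 0.21% oil red O. Staining was viewed by fluorescence and light microscopy. For quantification, dye was extracted with isopropanol and read at 495 nm, also adjusted for viable cell number. Five independent experiments.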

[9] = Toxicity in human subcutaneous preadipocytes assessed as decrease of mitochondrial DNA abundance at 0.1 uM after 30 days by RT-PCR analysis; format: cell-based; details: 720 h; procedure, shortened: as §1
Homo sapiens [10] = experiment: Inhibition of electron transport protein complex 5 in human subcutaneous preadipocytes at 0.1 uM after 30 to 60 days by photometric analysis; format: cell-based; procedure, shortened: as §3
Homo sapiens [11] = experiment: Inhibition of electron transport protein complex 1/3 in human subcutaneous preadipocytes at 0.1 uM after 30 to 60 days by photometric analysis; format: cell-based; procedure, shortened: as §3
[12] = Toxicity in human subcutaneous preadipocytes assessed as decrease of cell viability measured every 5 days at 0.1 uM after 30 days using […]; format: cell-based; details: 720 h; procedure, shortened: as §4
[13] = Toxicity in human subcutaneous preadipocytes assessed as decrease of cell cultures at 0.1 uM after 30 days using oil red O fluorescence staining by conventional fluorescence microscopy; format: cell-based; details: 720 h; procedure, shortened: as §5
[14] = Toxicity in human subcutaneous preadipocytes assessed as decrease of PPARgamma expression at 0.1 uM after 18 days by RT-PCR analysis; format: cell-based; details: 432 h; procedure, shortened: as §2
[15] = Toxicity in human subcutaneous preadipocytes assessed as decrease of mitochondrial DNA copy number per cell at 0.1 uM after 60 days by RT-PCR analysis; format: cell-based; set-up: scale not given: the % may be the effect or the level left; details: 1440 h; procedure, shortened: as §1
[16] = Toxicity in human subcutaneous preadipocytes assessed as effect on mitochondrial mass at 0.1 uM after 30 days using […] by flow cytometry analysis; format: cell-based; details: 720 h
[17] = Toxicity in human subcutaneous preadipocytes assessed as effect on mitochondrial membrane potential at 0.1 uM after 30 days using JC-1 red/green fluorescence dye by flow cytometry analysis; format: cell-based; details: 720 h
Procedure, shortened: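 Pooled primary human subcutaneous preadipocytes (passage ≤4) were differentiated with drug or DMSO vehicle from day 0 and cultured 30 days. Staining with the JC-1 kit was followed by flow cytometry, and the JC-1 red/green fluorescence intensity ratio was used as the membrane potential read-out. CCCP served as the depolarization control. Three independent experiments, means ± SEM.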

[18] = Toxicity in human subcutaneous preadipocytes assessed as cell death at 0.1 uM after 30 days using […]; format: cell-based; details: 720 h; procedure, shortened: as §4
Homo sapiens [19] = experiment: Inhibition of citrate synthase in human subcutaneous preadipocytes at 0.1 uM after 30 to 60 days by photometric analysis; format: cell-based; procedure, shortened: as §3
[20] = Toxicity in human subcutaneous preadipocytes assessed as decrease of C/EBPalpha expression at 3 uM after 18 days by RT-PCR analysis; format: cell-based; details: 432 h; procedure, shortened: as §2
[21] = Toxicity in human subcutaneous preadipocytes assessed as decrease of C/EBPalpha expression at 0.1 uM after 18 days by RT-PCR analysis; format: cell-based; details: 432 h; procedure, shortened: as §2
Homo sapiens [22] = experiment: Inhibition of electron transport protein complex 2/3 in human subcutaneous preadipocytes at 0.1 uM after 30 to 60 days by photometric analysis; format: cell-based; procedure, shortened: as §3

SMILES: Nc1ccn([C@H]2CC[C@@H](CO)O2)c(=O)n1 [ZALCITABINE]
- Activity [1]: Non-toxic
- Activity [2]: Non-toxic
- Activity [3]: Toxic
- Activity [4]: Non-toxic
- Activity [5]: Non-toxic
- inhibition (Homo sapiens [6]): inactive
- Activity [7]: Toxic
- Activity [8]: Non-toxic
- Activity [9]: Toxic
- inhibition (Homo sapiens [10]): inactive
- inhibition (Homo sapiens [11]): inactive
- Activity [12]: Toxic
- Activity [13]: Toxic
- Activity [14]: Non-toxic
- Activity [15]: 50%
- Activity [16]: Non-toxic
- Activity [17]: Non-toxic
- Activity [18]: Toxic
- inhibition (Homo sapiens [19]): inactive
- Activity [20]: Non-toxic
- Activity [21]: Non-toxic
- inhibition (Homo sapiens [22]): inactive
